Where two headings read alike, the source gives them in different places.
Format: in vitro ADME, rat
Method in brief: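 Spiked rat plasma held under storage and analysis conditions, then quantified by UPLC-MS/MS. Work-up: IS (working solution 100 ng/mL) added, protein precipitation with acetonitrile (3 volumes), vortex 1 min, centrifugation 13,000 g for 10 min at 4°C, supernatant injected. Separation: BEH C18 column at 40°C, acetonitrile/0.1% formic acid gradient at 0.40 mL/min, 3.0 min run.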

Measured: Stability in rat plasma samples

CCc1nc(C(N)=O)c(Nc2ccc(N3CCC(N4CCN(C)CC4)CC3)c(OC)c2)nc1NC1CCOCC1 [Gilteritinib]
stable: at room temperature for at least 24 h | at −20°C for at least 31 days | in the auto-sampler (10°C) for at least four hours | three complete freeze (−20°C)/thaw (RT) cycles
